Laboratory results reported in publication PMC7161550 (British Journal of Pharmacology, 2020).
Values joined by “and” are separate entries in the source; they are usually repeats but may differ in a detail not shown here. Equal entries are not always repeated. “Also recorded” adds a separate entry of the source. Where two headings read alike, the source gives them in different places.

Experiments:
[1] = target: T1, human recombinant fatty acid amide hydrolase (FAAH) (Homo sapiens, UniProt O00519); experiment: FAAH activity in intact COS‐hFAAH cells; assay type: cell-based
T1 sequence (O00519 1-579): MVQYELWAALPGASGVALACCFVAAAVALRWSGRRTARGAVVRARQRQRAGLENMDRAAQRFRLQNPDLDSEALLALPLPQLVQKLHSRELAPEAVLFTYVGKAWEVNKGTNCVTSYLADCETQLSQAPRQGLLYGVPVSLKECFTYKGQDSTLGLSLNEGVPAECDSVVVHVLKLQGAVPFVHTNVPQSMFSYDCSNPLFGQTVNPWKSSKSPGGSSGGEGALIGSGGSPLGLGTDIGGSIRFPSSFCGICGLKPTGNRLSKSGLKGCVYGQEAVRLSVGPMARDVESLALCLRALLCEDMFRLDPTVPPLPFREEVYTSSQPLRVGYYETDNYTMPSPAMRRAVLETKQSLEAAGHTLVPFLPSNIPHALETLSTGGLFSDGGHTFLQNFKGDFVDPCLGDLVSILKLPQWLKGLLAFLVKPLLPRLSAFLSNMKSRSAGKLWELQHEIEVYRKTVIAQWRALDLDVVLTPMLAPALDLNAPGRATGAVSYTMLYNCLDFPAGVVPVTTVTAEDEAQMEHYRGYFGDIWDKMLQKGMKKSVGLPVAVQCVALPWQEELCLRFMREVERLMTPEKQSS

[2] = target: T2, mouse liver fatty acid amide hydrolase (FAAH) (Mus musculus, UniProt O08914); experiment: Ex vivo FAAH activity in mouse liver after oral administration; conditions: for ED50 [95% CI] Liver: 8 hr after oral administration
T2 sequence (O08914 1-579): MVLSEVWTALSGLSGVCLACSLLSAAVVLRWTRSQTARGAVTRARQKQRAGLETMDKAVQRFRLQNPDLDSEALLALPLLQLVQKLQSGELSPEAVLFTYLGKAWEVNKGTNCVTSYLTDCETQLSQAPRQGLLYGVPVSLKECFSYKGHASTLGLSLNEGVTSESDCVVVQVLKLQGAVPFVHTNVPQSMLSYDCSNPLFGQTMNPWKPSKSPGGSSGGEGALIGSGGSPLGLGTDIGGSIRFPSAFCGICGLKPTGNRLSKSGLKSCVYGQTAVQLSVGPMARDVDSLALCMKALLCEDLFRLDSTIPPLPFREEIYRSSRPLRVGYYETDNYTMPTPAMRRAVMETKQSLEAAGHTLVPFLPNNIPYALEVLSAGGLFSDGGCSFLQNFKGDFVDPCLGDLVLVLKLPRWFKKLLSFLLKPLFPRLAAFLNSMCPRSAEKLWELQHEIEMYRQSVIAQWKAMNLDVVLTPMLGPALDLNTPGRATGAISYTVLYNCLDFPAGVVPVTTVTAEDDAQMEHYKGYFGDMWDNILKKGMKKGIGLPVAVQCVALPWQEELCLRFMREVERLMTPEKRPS
How it was run: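 Liver and half-brain were collected into FAAH membrane buffer (3 mM MgCl2, 1 mM EDTA, 50 mM Tris HCl, pH 7.4) and stored at −20°C. Homogenates (15 μg protein brain, 5 μg liver) were pre-incubated 15 min at 37°C. AEA + 3H‑AEA + BSA was added for 10 min (brain) or 7 min (liver), then charcoal. Scintillation counting gave % remaining activity versus controls after blank subtraction.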

[3] = Plasma and brain levels of BIA 10‐2474 and PF‐04457845 in mice; assay type: in vivo; conditions: mouse; for Tmax / half-life / AUC(0-t) / Cmax: po
[4] = tested on: 229 assays for receptors, enzymes, transporters, ion channels, hormones, growth factors and inflammatory mediators; assay type: binding; conditions: 10 and 50 μM
[5] = tested on: COS‐hFAAH cells; experiment: Quantification of compounds in COS‐hFAAH supernatant, cell lysates and medium; assay type: in vitro ADME; conditions: 1, 3 and 24 hr
[6] = target: T3, fatty acid amide hydrolase (Rattus norvegicus, UniProt P97612); experiment: Gel‐based competitive ABPP in vitro, TAMRA‐FP probe, rat brain fractions; assay type: biochemical; conditions: 1 hr
T3 sequence (P97612 1-579): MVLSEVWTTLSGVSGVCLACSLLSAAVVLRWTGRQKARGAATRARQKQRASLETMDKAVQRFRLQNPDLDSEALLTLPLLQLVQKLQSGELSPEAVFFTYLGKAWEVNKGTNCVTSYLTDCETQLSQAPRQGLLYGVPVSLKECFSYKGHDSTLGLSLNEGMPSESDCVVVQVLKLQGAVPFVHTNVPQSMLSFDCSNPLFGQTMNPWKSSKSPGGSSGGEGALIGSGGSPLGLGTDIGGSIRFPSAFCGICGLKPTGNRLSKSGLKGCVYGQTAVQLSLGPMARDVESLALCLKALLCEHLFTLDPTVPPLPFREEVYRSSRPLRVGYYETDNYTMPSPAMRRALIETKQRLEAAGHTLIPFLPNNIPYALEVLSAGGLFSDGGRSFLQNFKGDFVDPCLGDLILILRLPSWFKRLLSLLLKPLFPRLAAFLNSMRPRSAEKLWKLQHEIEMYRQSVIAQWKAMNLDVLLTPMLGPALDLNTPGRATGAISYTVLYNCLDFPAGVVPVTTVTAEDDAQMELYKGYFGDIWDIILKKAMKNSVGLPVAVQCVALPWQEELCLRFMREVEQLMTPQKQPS
How it was run: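 Rat brain membrane and soluble protein extracts (200 μg) were incubated 1 hr at room temperature with test compound at 1 nM–100 μM, DMSO vehicle or PMSF 3 mM. Active serine hydrolases were then labelled with TAMRA‑FP probe (2 μM final) for 1 hr at room temperature. Bands were visualized by in-gel fluorescence.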

[7] = target: T4, rat brain fatty acid amide hydrolase (FAAH) (Rattus norvegicus, UniProt P97612); assay type: biochemical
T4 sequence (P97612 1-579): T3 sequence (P97612 1-579)
How it was run: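 Rat brain membranes from Wistar rats, 10 μg protein, in 1 mM EDTA, 10 mM Tris, pH 7.6. Test compound at 1 nM–10 μM, pre-incubated with enzyme 5–60 min, or reaction started with enzyme when not pre-incubated. Substrate 2 μM AEA + 5 nM 3H‑AEA + 0.1% fatty acid-free BSA, 30 min at room temperature with agitation. Charcoal stop; supernatant 3H‑ethanolamine counted. Blank and vehicle controls; IC50 from normalized variable-slope sigmoidal fit.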

[8] = brain (without cerebellum), 0.3 mg/kg

Compound: CN(C(=O)n1cnc(-c2ccc[n+]([O-])c2)c1)C1CCCCC1 [BIA 10‐2474, 3‐(1‐(cyclohexyl (methyl)carbamoyl)‐1H‐imidazol‐4‐yl)pyridine 1‐oxide]
- fold less potent than PF‐04457845 in inhibiting human FAAH in situ [1]: 10 fold
- IC50 ([1]; IC50 [95% CI], incubation 1 hr): 74.4 nM
- IC50 ([1]; IC50 [95% CI], incubation 3 hr): 42.5 nM
- IC50 ([1]; IC50 [95% CI], incubation 24 hr): 18 nM
- IC50 ([1]; IC50 values over all incubation times, intact cells expressing human FAAH): 18 to 74 nM
- ED50 [95% CI] Liver ([2]; 480 min): 6.2 μg·kg^−1 and 6.2 [4.8, 7.9] μg·kg^−1
- inhibition at 0.1 mg/kg ([2]; po, read-out: inhibition of liver FAAH): > 96.5%
- Brain AUClast ([3]; 0.1 mg·kg^−1 p.o.): 11.3 ng·h/g
- Brain C max ([3]; 0.1 mg·kg^−1 p.o.): 5.3 ng/g
- maximum level in brain ([3]; 0.1 mg·kg^−1 p.o., equivalent of 5.3 ng·g^−1): 18 nM
- maximum level in plasma ([3]; 0.1 mg·kg^−1 p.o., equivalent of 33.0 ng·ml^−1): 109 nM
- Brain AUClast ([3]; 0.3 mg·kg^−1 p.o.): 60.8 ng·h/g
- Brain C max ([3]; 0.3 mg·kg^−1 p.o.): 21.6 ng/g
- Tmax ([3]; brain (without cerebellum), 0.1 mg/kg): 1 h
- Tmax [3, 8]: 1 h
- half-life [3, 8]: 1.75 h
- AUC(0-t) ([3]; plasma, 0.1 mg/kg): 110 ng·h/mL
- Cmax ([3]; plasma, 0.1 mg/kg): 33 ng/mL
- Tmax ([3]; plasma, 0.1 mg/kg): 1 h
- half-life ([3]; plasma, 0.1 mg/kg): 2.2 h
- AUC(0-t) ([3]; plasma, 0.3 mg/kg): 338 ng·h/mL
- Cmax ([3]; plasma, 0.3 mg/kg): 104 ng/mL
- Tmax ([3]; plasma, 0.3 mg/kg): 1 h
- half-life ([3]; plasma, 0.3 mg/kg): 1.9 h
- off‐target activity at the sites studied [4]: no significant activity
- detection in cell lysates [5]: undetectable
- stability in cellular media over time [5]: stable
- concentration that completely inhibited the band corresponding to the MW of FAAH [6]: 100 µM
- IC50 ([7]; IC50 [95% CI], pre‐incubation 0 min): 1130 nM
- IC50 ([7]; IC50 [95% CI], pre‐incubation 5 min): 1180 nM
- IC50 ([7]; IC50 [95% CI], pre‐incubation 15 min): 626 nM
- IC50 ([7]; IC50 [95% CI], pre‐incubation 30 min): 424 nM
- IC50 ([7]; IC50 [95% CI], pre‐incubation 45 min): 360 nM
- IC50 ([7]; IC50 [95% CI], pre‐incubation 60 min): 398 nM
- IC50 ([7]; IC50 values over all pre‐incubation times, rat brain membranes): 360 to 1130 nM
- IC50 fold higher than those for JNJ‐42165279 ([7]; rat brain membranes): 2–4 fold

Compound: O=C(Nc1cccnn1)N1CCC(=Cc2cccc(Oc3ccc(C(F)(F)F)cn3)c2)CC1 [PF‐04457845]
- IC50 ([1]; read-out: IC50 [95% CI], incubation 1 hr): 4.3 nM
- IC50 ([1]; read-out: IC50 [95% CI], incubation 3 hr): 3.4 nM
- liver FAAH activity, % of control levels ([2]; 0.1 mg·kg^−1 p.o., 48 hr): 72.3%
- inhibition of hepatic FAAH, mean values ([2]; 0.1 mg·kg^−1 p.o., over 24 hr): above 88.7%
- ED50 [95% CI] Liver [2]: 2.0 [1.8, 2.2] μg·kg^−1
- Plasma AUClast ([3]; 0.03 mg·kg^−1 p.o.): 4.3 ng·h/mL
- Plasma C max ([3]; 0.03 mg·kg^−1 p.o.): 1.3 ng/mL
- Plasma t max ([3]; 0.03 mg·kg^−1 p.o.): 2 h
- detection in the brain ([3]; 0.03 mg·kg^−1 p.o.): not detectable
- Brain AUClast ([3]; 0.1 mg·kg^−1 p.o.): 22.9 ng·h/g
- Brain C max ([3]; 0.1 mg·kg^−1 p.o.): 3.7 ng/g
- Brain t max ([3]; 0.1 mg·kg^−1 p.o.): 2 h
- Plasma AUClast ([3]; 0.1 mg·kg^−1 p.o.): 238.3 ng·h/mL
- Plasma C max ([3]; 0.1 mg·kg^−1 p.o.): 38.3 ng/mL
- Plasma t max ([3]; 0.1 mg·kg^−1 p.o.): 2 h
- brain levels, fold lower than in plasma ([3]; 0.1 mg·kg^−1 p.o.): approximately 10 fold
- off‐target activity at the sites studied [4]: active at a number of sites; also recorded: significant activity at several receptors, transporters and ion channels
- detection in cell lysates [5]: detected
- stability in cellular media over time [5]: not stable
- concentration that completely inhibited the band corresponding to the MW of FAAH [6]: 0.1 µM
- IC50 ([7]; read-out: IC50 [95% CI], pre‐incubation 0 min): 3.9 nM
- IC50 ([7]; read-out: IC50 [95% CI], pre‐incubation 5 min): 2.8 nM
- IC50 ([7]; read-out: IC50 [95% CI], pre‐incubation 15 min): 1.5 nM
- IC50 ([7]; read-out: IC50 [95% CI], pre‐incubation 30 min): 2.7 nM
- IC50 ([7]; read-out: IC50 [95% CI], pre‐incubation 45 min): 2.7 nM
- IC50 ([7]; read-out: IC50 [95% CI], pre‐incubation 60 min): 2 nM
